Results as given in ChEMBL document CHEMBL3596168, “Novel inhibitors of RANKL-induced osteoclastogenesis: Design, synthesis, and biological evaluation of 6-(2,4-difluorophenyl)-3-phenyl-2H-benzo[e][1,3]oxazine-2,4(3H)-diones” (Bioorg Med Chem, 2015).
The source made the active and inactive calls. No cut-off for these calls is given here.

Experiments:
[1] = Cytotoxicity against mouse RAW264.7 cells assessed as cell viability at 5 uM after 24 hrs by MTT assay relative to control; type: cell-based; settings: read-out: Activity
Procedure, shortened: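 RAW264.7 cells, 1 × 10⁴ per well in DMEM with 10% FBS, were exposed to compounds for 24 h. MTT (500 µg/mL) was then added for 1 h at 37 °C, formazan was dissolved in DMSO, and absorbance was read at 540 nm. Viability at 5 µM is relative to untreated control. At least three independent experiments, mean ± SD.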

[2] = biological target: T1, Tumor necrosis factor ligand superfamily member 11 (Mus musculus) (UniProt O35235); assay: Inhibition of recombinant mouse RANKL-induced osteoclastogenesis of mouse RAW264.7 cells assessed as reduction of TRAP-positive multinucleated cells at 5 uM after 4 days by light microscopic analysis relative to control; type: cell-based
T1 sequence (whole entry): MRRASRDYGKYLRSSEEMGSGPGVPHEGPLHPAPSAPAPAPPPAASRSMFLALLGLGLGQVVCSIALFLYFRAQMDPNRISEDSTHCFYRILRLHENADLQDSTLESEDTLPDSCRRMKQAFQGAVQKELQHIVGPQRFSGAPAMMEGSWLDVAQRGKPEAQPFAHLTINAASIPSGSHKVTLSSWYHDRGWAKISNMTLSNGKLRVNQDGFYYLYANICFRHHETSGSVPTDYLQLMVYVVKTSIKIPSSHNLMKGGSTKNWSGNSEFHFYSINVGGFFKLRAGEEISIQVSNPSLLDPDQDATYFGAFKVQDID
Procedure, shortened: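 RAW264.7 cells were cultured 4 days in α-MEM with 10% FBS, 2 mM L-glutamine and RANKL 100 ng/mL, with or without compound at 5 µM. Medium was changed on day 2. Cells were fixed in acetone/citrate/formaldehyde and stained for TRAP for 1 h at 37 °C. TRAP+ cells with three or more nuclei were counted by light microscopy. Inhibition = 100% − MNCs (%). At least three independent experiments.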

[3] = biological target: T1, Tumor necrosis factor ligand superfamily member 11 (Mus musculus); assay: Inhibition of recombinant mouse RANKL-induced NF-kappaB expression in nuclear extracts of mouse RAW264.7 cells assessed as decrease in ratio of NF-kappaB to TBP level at 5 uM preincubated for 1 hr followed by RANKL addition measured after 24 hrs by Western blot analysis relative to control
Procedure, shortened: (§1)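 RAW264.7 cells (1 × 10⁵ per dish) grew in DMEM/10% FBS for 24 h. They were pretreated with compound in α-MEM/10% FBS for 1 h, then given RANKL (100 ng/mL) for 24 h. Nuclear extracts (18 µg protein) were run on 12% SDS–PAGE and immunoblotted for NF-κB p65, NFATc1 and TBP (loading reference) with ECL detection. More than two cultures.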

[4] = biological target: T1, Tumor necrosis factor ligand superfamily member 11 (Mus musculus); assay: Inhibition of recombinant mouse RANKL-induced osteoclastogenesis of mouse RAW264.7 cells assessed as suppression of TRAP mRNA expression at 2.5 to 5 uM preincubated for 1 hr followed by RANKL addition measured after 24 hrs by RT-PCR analysis; type: cell-based
Procedure, shortened: (§2)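 RAW264.7 cells (1 × 10⁵ per dish) were serum-starved 24 h in α-MEM, pretreated with compound for 1 h, then given RANKL (100 ng/mL) for 24 h. Total RNA (2 µg) was reverse-transcribed with oligo(dT) and amplified with mouse-specific primers. Products were resolved on 1.5% agarose with EtBr and densities normalized to GAPDH, as % of control. At least two independent experiments.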

[5] = biological target: T1, Tumor necrosis factor ligand superfamily member 11 (Mus musculus); assay: Inhibition of recombinant mouse RANKL-induced bone resorptive activity of mature osteoclasts derived from mouse RAW264.7 cells assessed as attenuation of resorbing pit formation on dentine slices after 4 days by toluidine blue staining assay; type: tissue-based
Procedure, shortened: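 Cells (1 × 10⁴ per well) were seeded on dentine slices in α-MEM with 10% FBS, 2 mM L-glutamine and RANKL 100 ng/mL, plus compound at 7.5, 5 or 2.5 µM. Medium was refreshed every 2 days. On day 4 cells were removed with 1 M NH₄OH and slices stained with 0.1% toluidine blue. Resorbed/total area was expressed as % of control, from more than 6 slices.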

[6] = biological target: T1, Tumor necrosis factor ligand superfamily member 11 (Mus musculus); assay: Inhibition of recombinant mouse RANKL-induced NF-kappaB expression in nucleus of mouse RAW264.7 cells at 5 uM preincubated for 1 hr followed by RANKL addition measured after 24 hrs by ELISA plate analysis; type: cell-based
Procedure, shortened: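 Cells were pretreated 1 h with compound in α-MEM/10% FBS, then stimulated with RANKL (100 ng/mL) for 24 h. NF-κB p65 DNA binding in nuclear extracts was measured on plates coated with the response element, using primary plus tagged secondary antibody. Absorbance was read at 450 nm.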

[7] = biological target: T1, Tumor necrosis factor ligand superfamily member 11 (Mus musculus); assay: Inhibition of recombinant mouse RANKL-induced TRAP activity in mouse RAW264.7 cells using 4-nitrophenyl phosphate as TRAP substrate preincubated for 4 days followed by substrate addition measured after 15 mins by ELISA reader analysis; type: cell-based
Procedure, shortened: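 RAW264.7 cells (2 × 10⁴ per well) were cultured 4 days in α-MEM with 10% FBS, 2 mM L-glutamine and murine RANKL 100 ng/mL, with or without compound. Cells were lysed in 0.1% Triton X-100/50 mM Tris-HCl pH 7.2 on ice. They were incubated with 2 mg/mL 4-nitrophenyl phosphate in 0.09 M citrate for 15 min at 37 °C, stopped with 0.1 N NaOH, and read at 405 nm. Protein was measured by BCA.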

[8] = biological target: T1, Tumor necrosis factor ligand superfamily member 11 (Mus musculus); assay: Inhibition of recombinant mouse RANKL-induced NF-kappaB expression in nuclear extracts of mouse RAW264.7 cells assessed as decrease in ratio of NFATc1 to TBP level at 5 uM preincubated for 1 hr followed by RANKL addition measured after 24 hrs by Western blot analysis relative to control; procedure, shortened: as §1
[9] = biological target: T1, Tumor necrosis factor ligand superfamily member 11 (Mus musculus); assay: Inhibition of recombinant mouse RANKL-induced osteoclastogenesis of mouse RAW264.7 cells assessed as suppression of c-fos mRNA expression at 2.5 to 5 uM preincubated for 1 hr followed by RANKL addition measured after 24 hrs by RT-PCR analysis; type: cell-based; procedure, shortened: as §2
[10] = biological target: T1, Tumor necrosis factor ligand superfamily member 11 (Mus musculus); assay: Inhibition of recombinant mouse RANKL-induced osteoclastogenesis of mouse RAW264.7 cells assessed as suppression of cathepsin K mRNA expression at 2.5 to 5 uM preincubated for 1 hr followed by RANKL addition measured after 24 hrs by RT-PCR analysis; type: cell-based; procedure, shortened: as §2
[11] = biological target: T1, Tumor necrosis factor ligand superfamily member 11 (Mus musculus); assay: Inhibition of recombinant mouse RANKL-induced osteoclastogenesis of mouse RAW264.7 cells assessed as suppression of NFATc1 mRNA expression at 2.5 to 5 uM preincubated for 1 hr followed by RANKL addition measured after 24 hrs by RT-PCR analysis; type: cell-based; procedure, shortened: as §2

Row | SMILES | viability at 24 h, 5 µM [1] [%] | inhibition [2] [%] | further results
1 | O=c1oc2ccc(-c3ccc(F)cc3F)cc2c(=O)n1-c1ccc(F)cc1F | 96.5 | 42.3 | 
2 | COc1cccc(-n2c(=O)oc3ccc(-c4ccc(F)cc4F)cc3c2=O)c1 | 106 | 30.8 | 
3 | O=c1oc2ccc(-c3ccc(F)cc3F)cc2c(=O)n1-c1ccc(C(F)(F)F)cc1 | 103 | 16.9 | 
4 | O=c1oc2ccc(-c3ccc(F)cc3F)cc2c(=O)n1-c1ccccc1C(F)(F)F | 95.5 | 31.6 | 
5 | COc1ccc(-n2c(=O)oc3ccc(-c4ccc(F)cc4F)cc3c2=O)cc1OC | 103 | 21.2 | 
6 | N#Cc1ccc(-n2c(=O)oc3ccc(-c4ccc(F)cc4F)cc3c2=O)cc1 | 108 | 29.4 | 
7 | O=c1oc2ccc(-c3ccc(F)cc3F)cc2c(=O)n1-c1cc(F)ccc1F | 86.6 | 86.8 | fold change (FC) [3]: 0.69; inhibition [4]: Active; inhibition [5]: Dose-dependent effect; inhibition [6]: Active; inhibition [7]: Dose-dependent effect; fold change (FC) [8]: 0.61; inhibition [9]: Active; inhibition [10]: Active; inhibition [11]: Active
8 | N#Cc1cccc(-n2c(=O)oc3ccc(-c4ccc(F)cc4F)cc3c2=O)c1 | 103 | 34 | 
9 | O=c1oc2ccc(-c3ccc(F)cc3F)cc2c(=O)n1-c1ccc(Cl)cc1F | 96.2 | 19.4 | 
10 | O=c1oc2ccc(-c3ccc(F)cc3F)cc2c(=O)n1-c1ccc(F)c(F)c1 | 72.2 | 17.4 | 
11 | O=c1oc2ccc(-c3ccc(F)cc3F)cc2c(=O)n1-c1cccc(C(F)(F)F)c1 | 100 | 62.9 | inhibition [7]: Dose-dependent effect
12 | C#Cc1cccc(-n2c(=O)oc3ccc(-c4ccc(F)cc4F)cc3c2=O)c1 | 88.4 | 57.5 | inhibition [4]: Active; inhibition [7]: Dose-dependent effect; inhibition [9]: Active; inhibition [10]: Active; inhibition [11]: Active
